In brackets after ≈: the same amount, converted by molar mass.
How the values were obtained:
Staphylococcus aureus [1] = assay: Antimicrobial activity against Staphylococcus aureus 6 expressing inducible ermC after 20 hrs by agar dilution method
Streptococcus pneumoniae [2] = assay: Antimicrobial activity against Streptococcus pneumoniae 9 expressing mefA after 20 hrs by agar dilution method; format: functional; conditions: Streptococcus pneumoniae, 20 h; read-out: MIC
How it was run: (§1)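 Streptococci, H. influenzae and M. catarrhalis were precultured on blood agar plates. Suspensions of about 10⁶ CFU/ml were inoculated onto sensitivity disk agar supplemented with 5% horse blood and incubated at 37 °C for 20 h. MIC was read as the lowest drug concentration with no visible growth.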

Streptococcus pneumoniae [3] = assay: Antimicrobial activity against Streptococcus pneumoniae 8 expressing inducible ermB after 20 hrs by agar dilution method; format: functional; conditions: Streptococcus pneumoniae, 20 h; read-out: MIC
How it was run: as §1

Haemophilus influenzae [4] = assay: Antimicrobial activity against drug-susceptible Haemophilus influenzae 4 after 20 hrs by agar dilution method; format: functional; conditions: Haemophilus influenzae, 20 h; read-out: MIC
How it was run: as §1

Moraxella catarrhalis [5] = assay: Antimicrobial activity against drug-susceptible Moraxella catarrhalis 1 after 20 hrs by agar dilution method; format: functional
How it was run: as §1

Streptococcus pneumoniae [6] = assay: Antimicrobial activity against Streptococcus pneumoniae 4 constitutively expressing ermB after 20 hrs by agar dilution method; format: functional; conditions: Streptococcus pneumoniae, 20 h; read-out: MIC
How it was run: as §1

Staphylococcus aureus [7] = assay: Antimicrobial activity against drug-susceptible Staphylococcus aureus 2 after 20 hrs by agar dilution method; format: functional
How it was run: (§2)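 Agar dilution MIC. S. aureus seed culture was grown in sensitivity test broth. Cell suspension (about 10⁶ CFU/ml) was inoculated onto sensitivity disk agar with 5% horse blood and incubated at 37 °C for 20 h. MIC was the lowest drug concentration that prevented visible growth.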

Staphylococcus aureus [8] = assay: Antimicrobial activity against Staphylococcus aureus 5 expressing inducible ermB after 20 hrs by agar dilution method; format: functional
How it was run: as §2

Moraxella catarrhalis [9] = assay: Antimicrobial activity against drug-susceptible Moraxella catarrhalis 2 after 20 hrs by agar dilution method; format: functional
How it was run: as §1

Streptococcus pneumoniae [10] = assay: Antimicrobial activity against Streptococcus pneumoniae 6 constitutively expressing ermB after 20 hrs by agar dilution method; format: functional; conditions: Streptococcus pneumoniae, 20 h; read-out: MIC
How it was run: as §1

Staphylococcus aureus [11] = assay: Antimicrobial activity against drug-susceptible Staphylococcus aureus 3 after 20 hrs by agar dilution method; format: functional
How it was run: as §2

Haemophilus influenzae [12] = assay: Antimicrobial activity against drug-susceptible Haemophilus influenzae 2 after 20 hrs by agar dilution method; format: functional; conditions: Haemophilus influenzae, 20 h; read-out: MIC
How it was run: as §1

Staphylococcus aureus [13] = assay: Antimicrobial activity against drug-susceptible Staphylococcus aureus 209P JC-1 after 20 hrs by agar dilution method; format: functional
How it was run: as §2

Streptococcus pneumoniae [14] = assay: Antimicrobial activity against drug-susceptible Streptococcus pneumoniae 2 after 20 hrs by agar dilution method; format: functional; conditions: Streptococcus pneumoniae, 20 h; read-out: MIC
How it was run: as §1

Streptococcus pneumoniae [15] = assay: Antimicrobial activity against drug-susceptible Streptococcus pneumoniae 3 after 20 hrs by agar dilution method; format: functional; conditions: Streptococcus pneumoniae, 20 h; read-out: MIC
How it was run: as §1

Staphylococcus aureus [16] = assay: Antimicrobial activity against Staphylococcus aureus 4 constitutively expressing ermA after 20 hrs by agar dilution method; format: functional
How it was run: as §2

Streptococcus pneumoniae [17] = assay: Antimicrobial activity against Streptococcus pneumoniae 5 constitutively expressing ermB/mefA after 20 hrs by agar dilution method; format: functional; conditions: Streptococcus pneumoniae, 20 h; read-out: MIC
How it was run: as §1

Haemophilus influenzae [18] = assay: Antimicrobial activity against drug-susceptible Haemophilus influenzae 1 after 20 hrs by agar dilution method; format: functional; conditions: Haemophilus influenzae, 20 h; read-out: MIC
How it was run: as §1

Streptococcus pyogenes [19] = assay: Antimicrobial activity against Streptococcus pyogenes 3 expressing mefA after 20 hrs by agar dilution method; format: functional; conditions: Streptococcus pyogenes, 20 h; read-out: MIC
How it was run: as §1

Haemophilus influenzae [20] = assay: Antimicrobial activity against drug-susceptible Haemophilus influenzae 3 after 20 hrs by agar dilution method; format: functional; conditions: Haemophilus influenzae, 20 h; read-out: MIC
How it was run: as §1

Streptococcus pneumoniae [21] = assay: Antimicrobial activity against Streptococcus pneumoniae 7 expressing inducible ermB after 20 hrs by agar dilution method; format: functional; conditions: Streptococcus pneumoniae, 20 h; read-out: MIC
How it was run: as §1

Streptococcus pyogenes [22] = assay: Antimicrobial activity against Streptococcus pyogenes 2 constitutively expressing ermB after 20 hrs by agar dilution method; format: functional
How it was run: as §1

Streptococcus pyogenes [23] = assay: Antimicrobial activity against drug-susceptible Streptococcus pyogenes 1 after 20 hrs by agar dilution method; format: functional; conditions: Streptococcus pyogenes, 20 h; read-out: MIC
How it was run: as §1

Streptococcus pneumoniae [24] = assay: Antimicrobial activity against Streptococcus pneumoniae 10 expressing mefA after 20 hrs by agar dilution method; format: functional; conditions: Streptococcus pneumoniae, 20 h; read-out: MIC
How it was run: as §1

Streptococcus pneumoniae [25] = assay: Antimicrobial activity against drug-susceptible Streptococcus pneumoniae DP1 Type1 after 20 hrs by agar dilution method; format: functional
How it was run: as §1

| Structure (SMILES) | MIC (Staphylococcus aureus [1]) | MIC (Streptococcus pneumoniae [2]) | MIC (Streptococcus pneumoniae [3]) | MIC (Haemophilus influenzae [4]) | MIC (Moraxella catarrhalis [5]) | MIC (Streptococcus pneumoniae [6]) | MIC (Staphylococcus aureus [7]) | MIC (Staphylococcus aureus [8]) | MIC (Moraxella catarrhalis [9]) | MIC (Streptococcus pneumoniae [10]) | MIC (Staphylococcus aureus [11]) | MIC (Haemophilus influenzae [12]) | MIC (Staphylococcus aureus [13]) | MIC (Streptococcus pneumoniae [14]) | MIC (Streptococcus pneumoniae [15]) | MIC (Staphylococcus aureus [16]) | MIC (Streptococcus pneumoniae [17]) | MIC (Haemophilus influenzae [18]) | MIC (Streptococcus pyogenes [19]) | MIC (Haemophilus influenzae [20]) | further results |
| --- | --- | --- | --- | --- | --- | --- | --- | --- | --- | --- | --- | --- | --- | --- | --- | --- | --- | --- | --- | --- | --- |
| CCOC(=O)[C@H]1[C@H](C)O[C@@H](O[C@H]2[C@H](N(C)C)[C@@H](O)[C@H](O[C@H]3[C@@H](CC=O)C[C@@H](C)[C@@H](O)CN(C)CCC(C/C=C/c4ccnc5ccccc45)NC(=O)C[C@@H](OC(=O)CC)[C@@H]3OC)O[C@@H]2C)C[C@@]1(C)O (single isomer, unassigned) | 1 µg/mL (≈ 1.03 µM) | 0.25 µg/mL (≈ 0.257 µM) | > 128 µg/mL | 32 µg/mL (≈ 32.9 µM) | 2 µg/mL (≈ 2.06 µM) | > 128 µg/mL | 2 µg/mL (≈ 2.06 µM) | 0.5 µg/mL (≈ 0.515 µM) | 1 µg/mL (≈ 1.03 µM) | > 128 µg/mL | 0.5 µg/mL (≈ 0.515 µM) | 2 µg/mL (≈ 2.06 µM) | 1 µg/mL (≈ 1.03 µM) | 0.13 µg/mL (≈ 0.134 µM) | 0.25 µg/mL (≈ 0.257 µM) | > 128 µg/mL | > 128 µg/mL | 64 µg/mL (≈ 65.9 µM) | 2 µg/mL (≈ 2.06 µM) | 16 µg/mL (≈ 16.5 µM) | MIC (Streptococcus pneumoniae [21]): > 128 µg/mL; MIC (Streptococcus pyogenes [22]): > 128 µg/mL; MIC (Streptococcus pyogenes [23]): 0.5 µg/mL (≈ 0.515 µM); MIC (Streptococcus pneumoniae [24]): 0.25 µg/mL (≈ 0.257 µM); MIC (Streptococcus pneumoniae [25]; Streptococcus pneumoniae, 20 h, read-out: MIC): 0.13 µg/mL (≈ 0.134 µM) |
| CCOC(=O)[C@H]1[C@H](C)O[C@@H](O[C@H]2[C@H](N(C)C)[C@@H](O)[C@H](O[C@H]3[C@@H](CC=O)C[C@@H](C)[C@@H](O)CN(C)CCC(CCCc4ccnc5ccccc45)NC(=O)C[C@@H](OC(=O)CC)[C@@H]3OC)O[C@@H]2C)C[C@@]1(C)O (stereo in doubt; form 1) | 1 µg/mL (≈ 1.03 µM) | 0.13 µg/mL (≈ 0.134 µM) | 32 µg/mL (≈ 32.9 µM) | 8 µg/mL (≈ 8.22 µM) | 2 µg/mL (≈ 2.06 µM) | > 128 µg/mL | 1 µg/mL (≈ 1.03 µM) | 1 µg/mL (≈ 1.03 µM) | 2 µg/mL (≈ 2.06 µM) | > 128 µg/mL | 0.5 µg/mL (≈ 0.514 µM) | 2 µg/mL (≈ 2.06 µM) | 1 µg/mL (≈ 1.03 µM) | 0.13 µg/mL (≈ 0.134 µM) | 0.13 µg/mL (≈ 0.134 µM) | > 128 µg/mL | > 128 µg/mL | 32 µg/mL (≈ 32.9 µM) | 2 µg/mL (≈ 2.06 µM) | 8 µg/mL (≈ 8.22 µM) | MIC (Streptococcus pneumoniae [21]): 32 µg/mL (≈ 32.9 µM); MIC (Streptococcus pyogenes [22]): > 128 µg/mL; MIC (Streptococcus pyogenes [23]): 0.25 µg/mL (≈ 0.257 µM); MIC (Streptococcus pneumoniae [24]): 0.13 µg/mL (≈ 0.134 µM); MIC (Streptococcus pneumoniae [25]): 0.06 µg/mL (≈ 0.0617 µM) |

From ChEMBL document CHEMBL1151705, “Novel azalides derived from 16-membered macrolides. Part II: Isolation of the linear 9-formylcarboxylic acid and its sequential macrocyclization with an amino alcohol or an azidoamine” (2008)
